How the values were obtained:
[1] = molecular target: T1, 5-hydroxytryptamine receptor 1A (Rattus norvegicus) (UniProt P19327); assay: Inhibitory activity against 5-hydroxytryptamine 1A receptor of rat hippocampal tissue at 0.1 uM; settings: Hippocampus
T1 sequence (whole entry): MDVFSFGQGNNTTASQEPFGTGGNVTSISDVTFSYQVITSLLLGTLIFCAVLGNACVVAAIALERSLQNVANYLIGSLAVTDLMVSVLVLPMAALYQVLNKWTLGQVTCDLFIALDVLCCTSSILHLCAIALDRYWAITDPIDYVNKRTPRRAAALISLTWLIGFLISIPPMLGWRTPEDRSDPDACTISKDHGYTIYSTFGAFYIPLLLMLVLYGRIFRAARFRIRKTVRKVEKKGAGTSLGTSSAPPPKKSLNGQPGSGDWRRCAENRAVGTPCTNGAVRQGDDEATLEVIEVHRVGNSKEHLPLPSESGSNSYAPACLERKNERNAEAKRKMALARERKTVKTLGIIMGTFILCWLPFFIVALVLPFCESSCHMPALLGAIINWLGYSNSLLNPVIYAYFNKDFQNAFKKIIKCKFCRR

D(2) dopamine receptor = D(2) dopamine receptor (Rattus norvegicus, UniProt P61169); assay: Inhibitory activity against rat limbic tissue Dopamine receptor D2; type: tissue-based, Limbic system
In short: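 Rat limbic membranes, handled as in the 5-HT2 assay: 15 min at 37 °C, 50 mM Tris pH 7.6, drug concentration range. 30 nM ketanserin in all tubes to block 5-HT2 sites. Nonspecific binding defined with 10 μM sulpiride. Filtration and counting.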

[2] = molecular target: T2, 5-hydroxytryptamine receptor 1A (Rattus norvegicus, UniProt P19327); assay: Antagonist activity against rat hippocampal tissue 5-hydroxytryptamine 1A receptor; type: functional, tissue-based, Hippocampus
T2 sequence (P19327 whole entry): T1 sequence (whole entry)

[3] = molecular target: Serotonin 2 (5-HT2) receptor (Rattus norvegicus, UniProt P30994+P08909+P14842); assay: Inhibitory activity against rat cortical 5-hydroxytryptamine 2 receptor; type: protein assay
In short: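 Cortical membranes from male Sprague–Dawley rats, incubated 15 min at 37 °C in 50 mM Tris pH 7.6 with 1.0 nM [3H]ketanserin and a range of drug concentrations. Nonspecific binding defined with 100 μM methysergide. Run by filtration and counting.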

[4] = molecular target: D(2) dopamine receptor (Rattus norvegicus) (UniProt P61169); assay: Inhibitory activity against rat limbic tissue Dopamine receptor D2 at 1 uM concentration; type: tissue-based; settings: Limbic system
Rattus norvegicus [5] = assay: Antagonistic activity against quipazine induced head shakes against male Sprague-Dawley CD rats following ip administration of the compound; type: functional
In short: (§1)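 Male Sprague–Dawley CD rats (200–300 g), 8 per treatment, given compound or vehicle ip 30 min before quipazine 2.5 mg/kg ip or DOI 1.0 mg/kg ip. Rhythmic radial head shakes counted for 30 min after agonist. ED50 by nonlinear regression with inverse prediction.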

Rattus norvegicus [6] = assay: Induction of serotonin syndrome against male Sprague-Dawley CD rats following ip administration of the compound; type: functional
In short: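 Male Sprague–Dawley CD rats (150–250 g), group-housed and acclimated 1 week, given compound or vehicle ip, 8 per group. Forepaw treading, head weaving, tremor, hindlimb abduction, flat body posture and Straub tail each rated 0–3 (maximum 18) over the first 15 min. ED50 by nonlinear regression with inverse prediction.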

Rattus norvegicus [7] = assay: Antagonistic activity antagonist DOI induced head shakes against male Sprague-Dawley CD rats following ip administration of the compound; type: functional
In short: as §1

Rattus norvegicus [8] = assay: Antagonistic activity against […] induced serotonin syndrome against male Sprague-Dawley CD rats following ip administration of the compound; type: functional
In short: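 Rats were dosed ip with compound or vehicle (male Sprague–Dawley CD, 150–250 g, 8 per group), then challenged with 8-OH-DPAT 3 mg/kg ip. The six serotonin-syndrome behaviours were each rated 0–3 for a further 15 min. ED50 by nonlinear regression with inverse prediction.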

[9] = molecular target: T2, 5-hydroxytryptamine receptor 1A; assay: Inhibitory activity against 5-hydroxytryptamine 1A receptor of rat hippocampal tissue; type: tissue-based, Hippocampus
In short: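 Rat hippocampal membranes from male Sprague–Dawley rats (150–250 g), preincubated 10 min at 37 °C to remove endogenous 5-HT. Used at 0.4–0.6 mg protein with 1.5–1.8 nM [3H]8-OH-DPAT and a range of drug concentrations, 10 min at 37 °C, in 50 mM Tris pH 7.7 with 0.1% ascorbate, 10 μM pargyline and 4 mM CaCl2. Nonspecific binding defined with 1 μM 5-HT. Filtration, scintillation counting. Ki from duplicate assays, 95% CI.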

[10] = molecular target: T1, 5-hydroxytryptamine receptor 1A (Rattus norvegicus); assay: Inhibitory activity against rat hippocampal tissue 5-hydroxytryptamine 1A receptor at 0.1 uM concentration; type: tissue-based; settings: Hippocampus
[11] = molecular target: T1, 5-hydroxytryptamine receptor 1A (Rattus norvegicus); assay: Inhibitory activity against rat hippocampal tissue 5-hydroxytryptamine 1A receptor at 1 uM concentration; type: tissue-based; settings: Hippocampus
[12] = molecular target: D(2) dopamine receptor (Rattus norvegicus) (UniProt P61169); assay: Inhibitory activity against Dopamine receptor D2 of rat limbic tissue at 1 uM; type: tissue-based; settings: Limbic system

Chain of D(2) dopamine receptor (Rattus norvegicus) (P61169 whole entry): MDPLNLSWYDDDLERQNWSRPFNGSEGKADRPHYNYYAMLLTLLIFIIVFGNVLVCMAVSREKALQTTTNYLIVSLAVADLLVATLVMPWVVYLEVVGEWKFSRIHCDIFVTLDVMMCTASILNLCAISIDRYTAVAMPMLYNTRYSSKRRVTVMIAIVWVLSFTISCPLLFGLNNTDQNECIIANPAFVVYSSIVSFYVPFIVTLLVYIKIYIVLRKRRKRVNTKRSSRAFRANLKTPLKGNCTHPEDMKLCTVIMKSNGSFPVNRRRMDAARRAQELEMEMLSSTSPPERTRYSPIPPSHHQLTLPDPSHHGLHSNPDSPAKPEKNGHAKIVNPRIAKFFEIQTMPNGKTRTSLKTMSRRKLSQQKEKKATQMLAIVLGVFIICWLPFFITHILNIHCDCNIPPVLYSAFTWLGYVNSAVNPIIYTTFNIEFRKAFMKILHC
Chain of D(2) dopamine receptor (P61169 whole entry): as above

Row | Structure (SMILES) | Ki (D(2) dopamine receptor) | Ki [2] | Ki [3] | further results
1 | C[C@@H](CN1CCN(Cc2ccccc2)CC1)NC(=O)C12C[C@H]3C[C@@H](C1)C[C@@H](C2)C3 | – | – | – | inhibition [1]: 0%
2 | COc1ccccc1N1CCN(CCC(=O)NC23C[C@H]4C[C@@H](C2)C[C@@H](C3)C4)CC1.Cl.Cl | 93 nM | 9 nM | 77 nM | –
3 | COc1ccccc1N1CCN(CCNC(=O)NC23C[C@H]4C[C@@H](C2)C[C@@H](C3)C4)CC1 | – | 9 nM | 38 nM | inhibition [4]: 94%
4 | COc1ccccc1N1CCN(CCCNC(=O)C23CC4C[C@@H](C[C@H]2C4)C3)CC1.Cl.Cl | – | 3.3 nM | 43.5 nM | inhibition [4]: 72%
5 | COc1ccccc1N1CCN(CCCNC(=O)C23C[C@H]4C[C@@H](C2)C[C@@H](C3)C4)CC1.Cl.Cl | 200 nM | 1 nM | 75 nM | ED50 (Rattus norvegicus [5]): 4.5 mg/kg; ED50 (Rattus norvegicus [6]): 9 mg/kg; ED50 (Rattus norvegicus [7]): 4.4 mg/kg; ED50 (Rattus norvegicus [8]): 5.8 mg/kg
6 | C[C@H](CN1CCN(c2ncccn2)CC1)NC(=O)C12C[C@H]3C[C@@H](C1)C[C@@H](C2)C3 | 153 nM | 1.1 nM | 961 nM | –
7 | Cl.Cl.O=C(NCCN1CCN(c2ncccn2)CC1)C12C[C@H]3C[C@@H](C1)C[C@@H](C2)C3 | 166 nM | – | 73 nM | ED50 (Rattus norvegicus [5]): 0.6 mg/kg; ED50 (Rattus norvegicus [6]): 12.9 mg/kg; ED50 (Rattus norvegicus [7]): 1.8 mg/kg; Ki [9]: 1 nM; ED50 (Rattus norvegicus [8]): 2.2 mg/kg
8 | O=C(OCCCN1CCN(c2cncc(Cl)n2)CC1)C12C[C@H]3C[C@@H](C1)C[C@@H](C2)C3 | – | – | – | inhibition [10]: 5%
9 | COc1ccccc1N1CCN(CCNC(=O)C23C[C@H]4C[C@@H](C2)C[C@@H](C3)C4)CC1.Cl.Cl | 24 nM | 1 nM | 274 nM | –
10 | O=C(N[C@@H](Cc1ccccc1)CN1CCN(c2ncccn2)CC1)C12C[C@H]3C[C@@H](C1)C[C@@H](C2)C3 | 1690 nM | 1 nM | 1360 nM | –
11 | COc1ccccc1N1CCN(CCCNC(=O)CC23C[C@H]4C[C@@H](C2)C[C@](C)(C4)C3)CC1 | – | 4.4 nM | – | inhibition [4]: 79%
12 | Cc1cccc(N2CCN(C[C@@H](C)NC(=O)C34C[C@H]5C[C@@H](C3)C[C@@H](C4)C5)CC2)c1C | – | – | – | inhibition [1]: 0%
13 | Cc1cccc(N2CCN(C[C@H](C)NC(=O)C34C[C@H]5C[C@@H](C3)C[C@@H](C4)C5)CC2)c1C | – | – | – | inhibition [1]: 0%
14 | Cl.Cl.O=C(N[C@H](Cc1ccccc1)CN1CCN(Cc2ccccc2)CC1)C12C[C@H]3C[C@@H](C1)C[C@@H](C2)C3 | 1400 nM | 2.3 nM | 722 nM | –
15 | COc1ccccc1N1CCN(CCNC(=O)C23CC4C[C@@H](C[C@H]2C4)C3)CC1.Cl.Cl | – | 0.24 nM | 8.2 nM | inhibition [4]: 100%
16 | COc1ccccc1N1CCN(CCCNC(=O)NC23C[C@H]4C[C@@H](C2)C[C@@H](C3)C4)CC1.Cl.Cl | 176 nM | 1 nM | 348 nM | –
17 | COc1ccccc1N1CCN(C(=O)NC23C[C@H]4C[C@@H](C2)C[C@@H](C3)C4)CC1 | – | – | – | inhibition [11]: 0%
18 | O=C(N[C@H](Cc1ccccc1)CN1CCN(c2ncccn2)CC1)C12C[C@H]3C[C@@H](C1)C[C@@H](C2)C3 | 20 nM | 0.43 nM | 395 nM | –
19 | COc1ccccc1N1CCN(CCNC(=O)CC23C[C@H]4C[C@@H](C2)C[C@](C)(C4)C3)CC1 | – | 11 nM | – | inhibition [4]: 70%
20 | COc1ccccc1N1CCN(CCCOC(=O)C23C[C@H]4C[C@@H](C2)C[C@@H](C3)C4)CC1.Cl.Cl | 35 nM | 8.5 nM | 180 nM | –
21 | Cl.Cl.O=C(OCCN1CCN(c2ncccn2)CC1)C12C[C@H]3C[C@@H](C1)C[C@@H](C2)C3 | 708 nM | 8.5 nM | 2180 nM | –
22 | O=C(NC12C[C@H]3C[C@@H](C1)C[C@@H](C2)C3)OCCN1CCN(c2ncccn2)CC1 | – | – | – | inhibition [1]: 34%
23 | O=C(NCCCN1CCN(c2ncccn2)CC1)NC12CC3CC(CC1C3)C2 | – | – | – | inhibition [12]: 6%; inhibition [1]: 69%
24 | O=C(OCCCN1CCN(c2ncccn2)CC1)C12CC3C[C@@H](C[C@H]1C3)C2 | – | – | – | inhibition [1]: 12%
25 | Cl.Cl.O=C(N[C@@H](Cc1ccccc1)CN1CCN(Cc2ccccc2)CC1)C12C[C@H]3C[C@@H](C1)C[C@@H](C2)C3 | 3390 nM | 0.7 nM | 1890 nM | –
26 | Cl.Cl.O=C(NCCN1CCN(c2cccc(Cl)c2)CC1)C12C[C@H]3C[C@@H](C1)C[C@@H](C2)C3 | 129 nM | 0.89 nM | 16.4 nM | –

From ChEMBL document CHEMBL1132497, “Synthesis and SAR of adatanserin: novel adamantyl aryl- and heteroarylpiperazines with dual serotonin 5-HT(1A) and 5-HT(2) activity as potential anxiolytic and antidepressant agents” (J Med Chem, 1999)
